Reference: ChEMBL document CHEMBL1121449, “Synthesis and antineoplastic activity of hydroquinone dialdehydes” (J Med Chem, 1980)

Experiments:
[1] = tested on: Mus musculus; test: Tested for mean survival time treated animal not surviving 50 days as a percentage at dose of 10 mg/kg; assay type: functional
How it was run: (§1)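 Female CD-1 mice, Sarcoma 180 ascites, 0.1 mL of 10^7 cells/mL given ip. Drug in 0.9% NaCl, 5% ethanol, Tween 80, serially diluted with saline. Dosed ip at 0.5 mL daily for 6 days from 24 h post-implant; daily dose based on starting mean weight. T/C is the mean survival of treated mice dying before 50 days vs controls. Survivors are those alive ≥50 days out of those treated.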

[2] = tested on: Mus musculus; test: Tested for change in body weight from onset to termination at dose of 10 mg/kg; assay type: functional
How it was run: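 Tumor-bearing mice were dosed ip once daily for 6 consecutive days from 24 h after ip tumor implantation; saline controls. Each group was weighed on day 7, the day after the last injection, and the change from the implantation day (day 0) was expressed as % body-weight change, used as a toxicity measure.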

[3] = tested on: Mus musculus; test: Tested for number of animal surviving at least 50 days out of 5 animal treated at dose of 0.31 mg/kg; assay type: functional; how it was run: as §1
[4] = tested on: Mus musculus; test: Tested for number of animal surviving at least 50 days out of 5 animal treated at dose of 10 mg/kg; assay type: functional; how it was run: as §1
[5] = tested on: Mus musculus; test: Tested for change in body weight from onset to termination at dose of 2.5 mg/kg; assay type: functional
How it was run: (§2)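 Female CD-1 mice inoculated ip with 0.1 mL of 10^7 Sarcoma 180 ascites cells/mL. Drug in 0.9% NaCl with 5% ethanol and Tween 80, serially diluted in saline, given ip once daily for 6 days starting 24 h after implantation. Dose based on mean starting weight. Controls received saline. Weight change recorded from day 0 to day 7, as % change.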

[6] = tested on: Mus musculus; test: Tested for number of animal surviving at least 50 days out of 15 animal treated at dose of 2.5 mg/kg; assay type: functional; how it was run: as §1
[7] = tested on: Mus musculus; test: Tested for mean survival time treated animal not surviving 50 days as a percentage at dose of 1.25 mg/kg; assay type: functional; how it was run: as §1
[8] = tested on: Mus musculus; test: Tested for change in body weight from onset to termination at dose of 5 mg/kg; assay type: functional; how it was run: as §2
[9] = tested on: Mus musculus; test: Tested for mean survival time treated animal not surviving 50 days as a percentage at dose of 2.5 mg/kg; assay type: functional; how it was run: as §1
[10] = Tested for inhibition of growth of sarcoma 180 cells in culture; assay type: functional, cell-based; settings: Mus musculus
How it was run: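 Sarcoma 180 cells in suspension in Fischer's medium with 10% horse serum and penicillin/streptomycin, seeded at 10^4 cells/mL. Drug added from 10× stocks in 10% Me2SO/PBS, final 1–100 μM. Control cultures contained 1% Me2SO. Triplicate Coulter counts at 24, 48 and 72 h. IC50 read from a plot of inhibition of cell-number increase at 72 h versus concentration.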

[11] = tested on: Mus musculus; test: Tested for change in body weight from onset to termination at dose of mg/kg; assay type: functional; how it was run: as §2
[12] = tested on: Mus musculus; test: Tested for number of animal surviving at least 50 days out of 10 animal treated at dose of 1.25 mg/kg; assay type: functional; how it was run: as §1
[13] = tested on: Mus musculus; test: Tested for mean survival time treated animal not surviving 50 days as a percentage at dose of 0.63 mg/kg; assay type: functional; how it was run: as §1
[14] = tested on: Mus musculus; test: Tested for change in body weight from onset to termination at dose of 1.25 mg/kg; assay type: functional; how it was run: as §2
[15] = tested on: Mus musculus; test: Tested for mean survival time treated animal not surviving 50 days as a percentage at dose of 0.31 mg/kg; assay type: functional; how it was run: as §1
[16] = tested on: Mus musculus; test: Tested for mean survival time treated animal not surviving 50 days as a percentage at dose of 5 mg/kg; assay type: functional; how it was run: as §1
[17] = tested on: Mus musculus; test: Tested for change in body weight from onset to termination at dose of 0.63 mg/kg; assay type: functional; how it was run: as §2
[18] = tested on: Mus musculus; test: Tested for number of animal surviving at least 50 days out of 15 animal treated at dose of 5 mg/kg; assay type: functional; how it was run: as §1
[19] = tested on: Mus musculus; test: Tested for number of animal surviving at least 50 days out of 5 animal treated at dose of 0.63 mg/kg; assay type: functional; how it was run: as §1

O=Cc1ccccc1C=O [ORTHO-PHTHALALDEHYDE]
Activity [1]: 43% | Activity [2]: -3% | Survivors [3]: 0 | Survivors [4]: 0 | Activity [5]: 0% | Survivors [6]: 0 | Activity [7]: 176% | Activity [8]: -2% | Mean survival time, treated vs control (T/C) [9]: 154% | IC50 [10]: 12 µM | Activity [11]: 15% | Survivors [12]: 1 | Activity [13]: 193% | Activity [14]: 4% | Activity [15]: 121% | Activity [16]: 99% | Activity [17]: 5% | Survivors [18]: 0 | Survivors [19]: 0
